In ChEMBL document CHEMBL4689842, “EUbOPEN Chemogenomics Library wave 1” (2021):
Where “and” joins values, the source holds several entries; their conditions need not be identical. Equal values may be shown once.

System: U2OS
Test: Multiplex assay against U2OS
Type: toxicity, cell-based
Details: human
Method in brief: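 Cells stained live at seeding with Hoechst33342, BioTracker Green Microtubule Cytoskeleton Dye, MitoTracker Red and Annexin V Alexa Fluor 680 were imaged on a CQ1 microscope at 37°C and 5% CO2 after compound addition. Their classification by CellPathfinder machine-learning gating ran from Hoechst high-intensity objects versus normal cells, to healthy, pyknosed or fragmented nuclei among normal cells, to mitotic or apoptotic among pyknosed cells. Tubulin, mitochondrial-mass and membrane-permeability phenotypes are per cents of healthy-nucleus cells.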

[1] = 12 h, 1 µM, compound concentration 1 uM, replicate 1
[2] = 12 h, 1 µM, compound concentration 1 uM, replicate 2
[3] = 24 h, 1 µM, compound concentration 1 uM, replicate 1
[4] = 24 h, 1 µM, compound concentration 1 uM, replicate 2
[5] = 12 h, 10 µM, compound concentration 10 uM, replicate 1
[6] = 12 h, 10 µM, compound concentration 10 uM, replicate 2
[7] = 24 h, 10 µM, compound concentration 10 uM, replicate 1
[8] = 24 h, 10 µM, compound concentration 10 uM, replicate 2
[9] = 48 h, 1 µM, compound concentration 1 uM, replicate 1
[10] = 48 h, 1 µM, compound concentration 1 uM, replicate 2
[11] = 48 h, 10 µM, compound concentration 10 uM, replicate 1
[12] = 48 h, 10 µM, compound concentration 10 uM, replicate 2

## Cn1cc(C2=C(c3cn(C4CCN(Cc5ccccn5)CC4)c4ccccc34)C(=O)NC2=O)c2ccccc21 [ENZASTAURIN]
[1]
  Population Apoptotic (%): 65% and 50%
  Population Fragmented Nuclei (%): 20% and 9%
  Population Healthy Nuclei (%): 30% and 78%
  Population Hoechst High Intensity Objects (%): 4% and 5%
  Population Membrane Permeable-Phenotype (%): 58%
  Population Mitotic Cells (%): 34% and 50%
  Population Normal (%): 95% and 94%
  Population Tubulin-Different-Phenotype (%): 48%
  Total Cell Count: 159 and 95
[2]
  Population Apoptotic (%): 76% and 37%
  Population Fragmented Nuclei (%): 18% and 16%
  Population Healthy Nuclei (%): 45% and 70%
  Population Hoechst High Intensity Objects (%): 11% and 17%
  Population Membrane Permeable-Phenotype (%): 63% and 33%
  Population Mitotic Cells (%): 23% and 62%
  Population Normal (%): 88% and 82%
  Population Pyknosed Nuclei (%): 35% and 13%
  Population Tubulin-Different-Phenotype (%): 100% and 34%
  Total Cell Count: 147 and 102
[3]
  Population Apoptotic (%): 89% and 53%
  Population Fragmented Nuclei (%): 15% and 5%
  Population Normal (%): 83% and 96%
  Total Cell Count: 194 and 119
[4]
  Population Apoptotic (%): 62%
  Population Fragmented Nuclei (%): 14% and 8%
  Population Hoechst High Intensity Objects (%): 14% and 10%
  Population Membrane Permeable-Phenotype (%): 19%
  Population Mitotic Cells (%): 37%
  Population Normal (%): 85% and 89%
  Population Tubulin-Different-Phenotype (%): 17%
  Total Cell Count: 149 and 124

## C[C@@H](NCCCc1cccc(C(F)(F)F)c1)c1cccc2ccccc12.Cl [CINACALCET HYDROCHLORIDE]
[1]
  Population Fragmented Nuclei (%): 6%
  Population Healthy Nuclei (%): 79%
  Population Hoechst High Intensity Objects (%): 5%
  Population Membrane Permeable-Phenotype (%): 4%
  Population Mitochondria Different-Phenotype (%): 30%
  Population Normal (%): 94%
  Population Pyknosed Nuclei (%): 13%
  Population Tubulin-Different-Phenotype (%): 40%
  Total Cell Count: 184
[2]
  Population Apoptotic (%): 33%
  Population Fragmented Nuclei (%): 10%
  Population Healthy Nuclei (%): 76%
  Population Hoechst High Intensity Objects (%): 9%
  Population Membrane Permeable-Phenotype (%): 11%
  Population Mitochondria Different-Phenotype (%): 22%
  Population Mitotic Cells (%): 66%
  Population Normal (%): 90%
  Population Pyknosed Nuclei (%): 12%
  Population Tubulin-Different-Phenotype (%): 36%
  Total Cell Count: 52
[5]
  Population Apoptotic (%): 41%
  Population Fragmented Nuclei (%): 14%
  Population Healthy Nuclei (%): 60%
  Population Hoechst High Intensity Objects (%): 9%
  Population Membrane Permeable-Phenotype (%): 22%
  Population Mitotic Cells (%): 58%
  Population Normal (%): 90%
  Population Pyknosed Nuclei (%): 24%
  Population Tubulin-Different-Phenotype (%): 98%
  Total Cell Count: 155
[6]
  Population Apoptotic (%): 88%
  Population Fragmented Nuclei (%): 20%
  Population Healthy Nuclei (%): 23%
  Population Hoechst High Intensity Objects (%): 7%
  Population Membrane Permeable-Phenotype (%): 33%
  Population Mitochondria Different-Phenotype (%): 93%
  Population Mitotic Cells (%): 11%
  Population Normal (%): 92%
  Population Pyknosed Nuclei (%): 55%
  Population Tubulin-Different-Phenotype (%): 93%
  Total Cell Count: 68
[3]
  Population Apoptotic (%): 29%
  Population Fragmented Nuclei (%): 5%
  Population Healthy Nuclei (%): 82%
  Population Hoechst High Intensity Objects (%): 3%
  Population Membrane Permeable-Phenotype (%): 4%
  Population Mitochondria Different-Phenotype (%): 20%
  Population Mitotic Cells (%): 70%
  Population Normal (%): 96%
  Population Pyknosed Nuclei (%): 12%
  Population Tubulin-Different-Phenotype (%): 20%
  Total Cell Count: 205
[4]
  Population Apoptotic (%): 36%
  Population Fragmented Nuclei (%): 8%
  Population Healthy Nuclei (%): 69%
  Population Hoechst High Intensity Objects (%): 7%
  Population Membrane Permeable-Phenotype (%): 5%
  Population Mitochondria Different-Phenotype (%): 26%
  Population Mitotic Cells (%): 63%
  Population Normal (%): 92%
  Population Pyknosed Nuclei (%): 22%
  Population Tubulin-Different-Phenotype (%): 17%
  Total Cell Count: 53
[7]
  Population Apoptotic (%): 72%
  Population Fragmented Nuclei (%): 14%
  Population Healthy Nuclei (%): 51%
  Population Hoechst High Intensity Objects (%): 6%
  Population Membrane Permeable-Phenotype (%): 46%
  Population Mitochondria Different-Phenotype (%): 97%
  Population Mitotic Cells (%): 28%
  Population Normal (%): 93%
  Population Pyknosed Nuclei (%): 34%
  Population Tubulin-Different-Phenotype (%): 100%
  Total Cell Count: 157
[8]
  Population Apoptotic (%): 92%
  Population Fragmented Nuclei (%): 15%
  Population Healthy Nuclei (%): 32%
  Population Hoechst High Intensity Objects (%): 24%
  Population Membrane Permeable-Phenotype (%): 52%
  Population Mitochondria Different-Phenotype (%): 88%
  Population Mitotic Cells (%): 7%
  Population Normal (%): 75%
  Population Pyknosed Nuclei (%): 51%
  Population Tubulin-Different-Phenotype (%): 82%
  Total Cell Count: 69
[9]
  Population Apoptotic (%): 38%
  Population Fragmented Nuclei (%): 8%
  Population Healthy Nuclei (%): 80%
  Population Hoechst High Intensity Objects (%): 2%
  Population Membrane Permeable-Phenotype (%): 3%
  Population Mitochondria Different-Phenotype (%): 11%
  Population Mitotic Cells (%): 61%
  Population Normal (%): 97%
  Population Pyknosed Nuclei (%): 11%
  Population Tubulin-Different-Phenotype (%): 16%
  Total Cell Count: 293
[10]
  Population Apoptotic (%): 54%
  Population Fragmented Nuclei (%): 14%
  Population Healthy Nuclei (%): 70%
  Population Hoechst High Intensity Objects (%): 6%
  Population Membrane Permeable-Phenotype (%): 8%
  Population Mitochondria Different-Phenotype (%): 18%
  Population Mitotic Cells (%): 45%
  Population Normal (%): 93%
  Population Pyknosed Nuclei (%): 15%
  Population Tubulin-Different-Phenotype (%): 12%
  Total Cell Count: 75
[11]
  Population Apoptotic (%): 70%
  Population Fragmented Nuclei (%): 26%
  Population Healthy Nuclei (%): 33%
  Population Hoechst High Intensity Objects (%): 7%
  Population Membrane Permeable-Phenotype (%): 58%
  Population Mitochondria Different-Phenotype (%): 96%
  Population Mitotic Cells (%): 29%
  Population Normal (%): 92%
  Population Pyknosed Nuclei (%): 39%
  Population Tubulin-Different-Phenotype (%): 98%
  Total Cell Count: 176
[12]
  Population Apoptotic (%): 91%
  Population Fragmented Nuclei (%): 18%
  Population Healthy Nuclei (%): 35%
  Population Hoechst High Intensity Objects (%): 22%
  Population Membrane Permeable-Phenotype (%): 78%
  Population Mitochondria Different-Phenotype (%): 89%
  Population Mitotic Cells (%): 8%
  Population Normal (%): 77%
  Population Pyknosed Nuclei (%): 45%
  Population Tubulin-Different-Phenotype (%): 94%
  Total Cell Count: 68
